Source: ChEMBL document CHEMBL1914364, “3-bromohomofascaplysin A, a fascaplysin analogue from a Fijian Didemnum sp. ascidian” (Bioorg Med Chem, 2011)

How the values were obtained:
Plasmodium falciparum [1] = assay: Antimalarial activity against chloroquine- and mefloquine-resistant Plasmodium falciparum W2-Mef infected in human O-positive erythrocytes assessed as inhibition of trophozoites growth after 48 hrs; type: functional, organism-based
In short: (§1)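 Asynchronous W2-Mef cultures kept at 5% hematocrit in RPMI-1640-based malaria medium. Drugs were diluted in ½ log10 steps from 10 μM to 0.33 nM and grown in triplicate for 48 hr. Cells were stained 40 min with Hoechst 33342, thiazole orange, DiIC1-5 and propidium iodide, then read by flow cytometry; DNA/RNA levels assign ring, trophozoite and schizont stages. IC50 is taken from mean parasite counts relative to drug-free control wells.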

Plasmodium falciparum [2] = assay: Antimalarial activity against chloroquine- and mefloquine-resistant Plasmodium falciparum W2-Mef infected in human O-positive erythrocytes assessed as inhibition of schizonts growth after 48 hrs; type: functional, organism-based; in short: as §1
Plasmodium falciparum [3] = assay: Antimalarial activity against chloroquine- and mefloquine-resistant Plasmodium falciparum W2-Mef infected in human O-positive erythrocytes assessed as inhibition of ring-stage parasite growth after 48 hrs; type: functional, organism-based; in short: as §1
Plasmodium falciparum [4] = assay: Antimalarial activity against chloroquine- and mefloquine-resistant Plasmodium falciparum W2-Mef infected in human O-positive erythrocytes after 48 hrs; type: functional, organism-based; in short: as §1
Plasmodium falciparum [5] = assay: Antimalarial activity against chloroquine- and pyrimethamine-resistant Plasmodium falciparum K1; type: functional, organism-based
L6 = assay: Cytotoxicity against rat L6 cells; type: cell-based
[6] = Ratio of MIC for rat L6 cells to MIC for Plasmodium falciparum
Plasmodium falciparum [7] = assay: Ratio of IC50 for chloroquine- and mefloquine-resistant Plasmodium falciparum W2-Mef schizonts to IC50 for chloroquine- and mefloquine-resistant Plasmodium falciparum W2-Mef ring-stage parasite; type: functional
Plasmodium falciparum [8] = assay: Ratio of IC50 for chloroquine- and mefloquine-resistant Plasmodium falciparum W2-Mef trophozoites to IC50 for chloroquine- and mefloquine-resistant Plasmodium falciparum W2-Mef ring-stage parasite; type: functional

Q: With CC(=O)C[C@]1(O)c2ccc(Br)cc2-[n+]2ccc3c([nH]c4ccccc43)c21 as the compound, how does the IC50 (Plasmodium falciparum [1]) read?
A: 1190 nM

Q: What about the IC50 (Plasmodium falciparum [2]) of the same compound?
A: 765 nM

Q: And the IC50 (Plasmodium falciparum [3])?
A: 574 nM

Q: And the IC50 (Plasmodium falciparum [4])?
A: 805 nM

Q: For C[C@@H]1CC[C@H]2[C@@H](C)C(=O)O[C@@H]3O[C@@]4(C)CC[C@@H]1[C@]32OO4 [ARTEMISININ], which IC50 (Plasmodium falciparum [1]) is on record?
A: 6.46 nM

Q: What about the IC50 (Plasmodium falciparum [2]) of the same compound?
A: 5.91 nM

Q: What about the IC50 (Plasmodium falciparum [3]) of the same compound?
A: 5.92 nM

Q: What about the IC50 (Plasmodium falciparum [4]) of the same compound?
A: 6.25 nM

Q: For O=C1c2ccccc2-[n+]2ccc3c([nH]c4ccccc43)c21.[Cl-] [FASCAPLYSIN CHLORIDE], which IC50 (Plasmodium falciparum [5]) is on record?
A: 160 nM

Q: What about the Activity (L6) of the same compound?
A: 2.5 µg/mL

Q: And the IC50 (Plasmodium falciparum [1])?
A: 401 nM

Q: And the IC50 (Plasmodium falciparum [2])?
A: 65.2 nM

Q: What about the IC50 (Plasmodium falciparum [3]) of the same compound?
A: 7.82 nM

Q: And the IC50 (Plasmodium falciparum [4])?
A: 48.2 nM

Q: And the Ratio [6]?
A: 50

Q: For CC(=O)C[C@]1(O)c2ccccc2-[n+]2ccc3c([nH]c4ccccc43)c21.[Cl-] [HOMOFASCAPLYSINE A], which IC50 (Plasmodium falciparum [5]) is on record?
A: 38 nM

Q: What about the “Ratio IC50” value (Plasmodium falciparum [7]) of the same compound?
A: 170

Q: What about the Activity (L6) of the same compound?
A: 1.1 µg/mL

Q: What about the IC50 (Plasmodium falciparum [1]) of the same compound?
A: 252 nM

Q: What about the IC50 (Plasmodium falciparum [2]) of the same compound?
A: 94 nM

Q: What about the IC50 (Plasmodium falciparum [3]) of the same compound?
A: 0.55 nM

Q: And the IC50 (Plasmodium falciparum [4])?
A: 105 nM

Q: And the “Ratio IC50” value (Plasmodium falciparum [8])?
A: 450

Q: And the Ratio [6]?
A: 50
